Legend:
Type in all cases: functional
Conditions in all cases: Homo sapiens
[1] = tested on: MOLT-4; assay: Concentration required to inhibit 50% cell growth of MOLT-4 Leukemia cell line
Method in brief: (§1)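 Tested in the NCI in vitro Human Tumor Cell Line Screen. The GI50 is the concentration that causes 50% inhibition of net cell growth and is reported as the log of the molar concentration. If that level is not reached or is exceeded, the value is given as greater or less than the highest or lowest drug concentration.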

[2] = tested on: CCRF-CEM; assay: Concentration required to inhibit 50% cell growth of CCRF-CEM Leukemia cell line; method in brief: as §1
[3] = tested on: K562; assay: Concentration required to inhibit 50% cell growth of K-562 Leukemia cell line; method in brief: as §1
[4] = tested on: RPMI-8226; assay: Concentration required to inhibit 50% cell growth of RPMI-8226 Leukemia cell line; method in brief: as §1
[5] = tested on: HL-60; assay: Concentration required to inhibit 50% cell growth of HL-60 Leukemia cell line; method in brief: as §1

| GI50 [1] | GI50 [2] | GI50 [3] | GI50 [4] | GI50 [5] | Compound |
| --- | --- | --- | --- | --- | --- |
| 0.372 µM | 0.288 µM | 0.0794 µM | 0.24 µM | 0.0631 µM | COc1cc(-c2cc3ccccc3c3nc(N)c4ccccc4c23)cc(OC)c1OC |
| 2.95 µM | 1.12 µM | 2.82 µM | 2.4 µM | 7.08 µM | COc1ccc([C@H]2Cc3ccccc3-c3nc(N)c4ccccc4c32)cc1OC |
| 0.437 µM | 0.372 µM | 0.339 µM | 0.288 µM | 0.38 µM | COc1ccc(-c2cc3ccccc3c3nc(N)c4ccccc4c23)c(OC)c1OC |
| 0.234 µM | 0.17 µM | 0.0457 µM | 0.126 µM | 0.0617 µM | COc1ccc(-c2cc3ccccc3c3nc(N)c4ccccc4c23)cc1OC |
| 14.5 µM | 13.8 µM | 1.62 µM | 5.01 µM | 8.13 µM | COc1ccc([C@H]2Cc3ccccc3-c3nc(N)c4ccccc4c32)cc1O |
| 2.63 µM | 2.63 µM | 0.813 µM | 1.82 µM | 1.7 µM | COc1cc([C@H]2Cc3ccccc3-c3nc(N)c4ccccc4c32)cc(OC)c1OC |
| 3.47 µM | 20.9 µM | 4.27 µM | 4.27 µM | 6.76 µM | COc1ccc([C@H]2Cc3ccccc3-c3nc(N)c4ccccc4c32)c(OC)c1OC |
| 1.2 µM | 9.77 µM | 4.07 µM | 4.57 µM | 0.437 µM | Nc1nc2c3ccccc3cc(-c3ccco3)c2c2ccccc12 |
| 3.31 µM | 4.07 µM | 0.794 µM | 2.82 µM | 4.47 µM | Nc1nc2c3ccccc3cc(-c3ccc4c(c3)OCO4)c2c2ccccc12 |
| 4.79 µM | 3.55 µM | 3.09 µM | 3.31 µM | 5.5 µM | Nc1nc2c(c3ccccc13)[C@@H](c1ccc3c(c1)OCO3)Cc1ccccc1-2 |
| 3.72 µM | 3.31 µM | 3.09 µM | 2.82 µM | 4.17 µM | Nc1nc2c(c3ccccc13)[C@@H](c1ccco1)Cc1ccccc1-2 |
| 0.631 µM | 0.871 µM | 0.282 µM | 0.427 µM | 0.288 µM | COc1cc([C@H]2Cc3ccccc3-c3nc(N)c4ccccc4c32)cc(OC)c1O |
| 15.5 µM | 17.8 µM | 7.59 µM | 4.68 µM | 13.8 µM | COc1ccc(OC)c([C@H]2Cc3ccccc3-c3nc(N)c4ccccc4c32)c1 |
| 0.933 µM | 0.309 µM | 0.219 µM | 0.363 µM | 0.309 µM | COc1ccc(-c2cc3ccccc3c3nc(N)c4ccccc4c23)c(OC)c1 |
